High-throughput results (PubChem)
Rows were chosen to be rich in hits. Some 1.8% of all compounds tested hit in one or more screens of this group.
CAL PDZ FP-1 – CAL PDZ (human) peptide binding inhibition. Q9HD26. purified CAL PDZ, TMR-peptide fluorescence polarization, 1 h. inhibition, % at 24.9 µM. hit rate 0.92% among 300,000. AID 602252;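 active means mean inhibition of at least 30% with at least half of replicates also reaching 30%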;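 further: 0% = DMSO neutral control and 100% = excess unlabeled competitor peptide PRC23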
DDE Tn6 FP inh – inhibitors of Tn6 peptide binding to human fibrin DD(E). Fibrin DD(E) TRITC-Tn6 fluorescence polarization displacement. inhibition, % at 8.3 µM. hit rate 0.21% among 370,000;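 active means inhibition above a per-campaign cutoff: mean of compounds within control limits plus 3 SD, cut at about 15% in these data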;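 further: 0% = median of all compound wells on the plate and 100% = blocking peptide control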
Target sequence (P02675 whole entry, looked up): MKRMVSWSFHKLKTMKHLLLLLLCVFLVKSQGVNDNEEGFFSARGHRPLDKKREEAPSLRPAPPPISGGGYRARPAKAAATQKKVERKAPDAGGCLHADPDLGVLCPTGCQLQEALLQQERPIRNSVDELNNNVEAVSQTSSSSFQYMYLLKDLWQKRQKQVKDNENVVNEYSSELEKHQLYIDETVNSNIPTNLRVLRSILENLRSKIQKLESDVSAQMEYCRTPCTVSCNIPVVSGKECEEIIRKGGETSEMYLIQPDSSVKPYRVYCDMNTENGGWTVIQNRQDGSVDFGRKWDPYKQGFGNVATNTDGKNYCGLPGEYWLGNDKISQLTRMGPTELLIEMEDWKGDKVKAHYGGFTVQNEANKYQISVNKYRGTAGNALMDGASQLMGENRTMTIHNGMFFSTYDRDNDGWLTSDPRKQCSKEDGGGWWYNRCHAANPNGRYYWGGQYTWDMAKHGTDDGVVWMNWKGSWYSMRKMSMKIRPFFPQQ
ARNT-TACC3 inh – ARNT/TACC3 interaction disruption; hit rate 0.66% among 390,000; inhibition, % at 9.99 µM; AlphaScreen His-ARNT PAS-B/GST-TACC3 binding, luminescence; TACC3 fragment carries E629A point mutation; AID 623870; Q9Y6A5;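 active means mean inhibition of replicates at least 50% and at least half of replicates each reaching 50%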;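 further: 0% = complete ARNT plus TACC3 wells and 100% = ARNT alone without TACC3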
DDE Tn7 FP inh – disrupts Tn7 cyclic peptide binding to fibrin D-Dimer-E complex; P02675; FP displacement of FITC-Tn7 peptide from fibrin DD(E); 0% = median of compound wells per plate; inhibition, % at 8.3 µM; hit rate 0.13% among 370,000; AID 720508;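 active means inhibition above the mean of compounds falling within the control limits plus 3 SD of them, cut at about 14% in these data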;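 further: 0% = plate median of compound wells and 100% = 10 µM Aha-Tn7 peptide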
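Assay system: Fibrin-DD(E) protein isolated from polymerized human fibrin clots; read-out basis: percent inhibition; medium: Tris/NaCl/CaCl2 buffer, pH 7.8; signal: FP measurement; incubation: 10 min plus 3 h, room temperature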
CAL PDZ FP-2 – inhibitors of human CAL PDZ peptide binding. Q9HD26. purified CAL PDZ, TMR-peptide fluorescence polarization, 1 h. inhibition, % at 20 µM. hit rate 0.02% among 330,000. AID 504414;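 active means highest replicate inhibition of at least 40%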;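 further: plate controls were DMSO neutral control wells for no effect and unlabeled competitor peptide control wells for full effect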
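Material: tagged CAL PDZ protein CerCALP, purified; buffer or medium: sodium phosphate/NaCl buffer pH 7.4 with TCEP, IgG, Thesit; also added: fluorescent TMR peptide probe; schedule: 1 h incubation at room temperature before polarization reading; technique: fluorescence polarization from S- and P-plane intensities, G-factor corrected; control set: unlabelled peptide and DMSO controls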
GRK2 inh – blocks RNA aptamer binding to human GRK2. P25098. bead flow cytometry, FAM-aptamer displacement from GRK2. inhibition of aptamer binding, % at 10 µM. hit rate 0.59% among 330,000. AID 488847;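 active means inhibition of aptamer binding above 40%, roughly 3 SD of noise, on plates passing a quality check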;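 further: median bead fluorescence of bound FAM aptamer so fluorescent compounds give negative values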
GRK2 CP1 – human GRK2 inhibition confirmation, cherry pick 1; bead-bound GRK2, FAM-aptamer displacement, flow cytometry; aptamer displacement, % at 10 µM; shares compounds with GRK2 inh; hit rate 4% among 2,000;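 active means aptamer displacement above 40%, near three times the noise of non-fluorescent compounds, on plates passing quality checks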;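 further: negative values mostly reflect intrinsic compound fluorescence rather than true enhancement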
FAM quench CP1 – counter-screen for GRK2 aptamer inhibitors: fluorescent aptamer quenchers; shares compounds with GRK2 inh; AID 504580; fluorescence response (% of DMSO), % at 10 µM; 2,000 tested, under 10 active; Carboxyfluorescein RNA aptamer on beads, flow cytometry quenching; stronger effect = lower value;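 active means compounds that quench the bead-bound fluorescent RNA probe, cutting fluorescence to under half of the solvent control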;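 further: counterscreen run without GRK2 so only probe quenching by compound is measured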
GRK2 confirm 2 – human GRK2 inhibition confirmation, cherry pick 2 | shares compounds with GRK2 inh | bead-bound GRK2, FAM-aptamer displacement, flow cytometry | inhibition of aptamer binding, % at 10 µM | 360 tested, under 10 active;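 active means inhibition of aptamer binding above 40%, about triple the noise seen with nonglowing compounds, on plates passing quality control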;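 further: negative values mostly come from compounds that fluoresce themselves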
FAM quench SP – quenches fluorescent RNA aptamer, GRK2 hit artifact | shares compounds with GRK2 inh | carboxyfluorescein RNA aptamer beads, flow cytometry quenching; stronger effect = lower value | fluorescence response vs DMSO, % at 10 µM | 360 tested, under 10 active;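 active means response vs DMSO under 50%, meaning signal dropped by over half, treated as fluorescence quencher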;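 further: labelled aptamer on streptavidin beads without GRK2 as a quench counter-screen; 100% = bead fluorescence of DMSO wells and lower means quenching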
* = called active by the depositor; · = no result shown.

SMILES	CAL PDZ FP-1	DDE Tn6 FP inh	ARNT-TACC3 inh	DDE Tn7 FP inh	CAL PDZ FP-2	GRK2 inh	GRK2 CP1	FAM quench CP1	others
C[C@@H]1CN([C@H](C)CO)C(=O)c2cc(NS(=O)(=O)c3cccs3)ccc2O[C@@H]1CN(C)C(=O)Nc1ccc2c(c1)OCO2	·	·	-2.2	·	·	·	·	·
COc1ccc(S(=O)(=O)Nc2ccc3c(c2)CC(=O)N([C@@H](C)CO)C[C@H](C)[C@H](CN(C)S(=O)(=O)c2ccc(OC)cc2)O3)cc1	·	·	-1.3	·	·	·	·	·
Cc1ccc(-n2ncc3c(SCC(=O)NNC(=O)C(C)C)ncnc32)cc1	-15.5	1.9	-6.9	-1.1	·	97.0*	-0.6	99.9
O=C1Nc2ccccc2C(=O)N(c2ccc3c(c2)OCCO3)C1C(=O)NC1CC1 (stereo not drawn)	·	8.6	·	-1.1	·	·	·	·
Cc1ccccc1CCN(CC(=O)NCc1ccc(F)cc1)C(=O)c1csnn1	-3.8	-2.6	-3.9	7.5	-3.1	70.0*	0.8	98.9
CCN(CC(=O)NC1CCS(=O)(=O)C1)C(=O)c1cc(OC)c(OC)c(OC)c1 (stereo not drawn)	-6.7	-4.0	·	-1.8	-0.3	60.0*	-1.1	94.6
CCOc1ccccc1C(=O)N[C@H](C(=O)Nc1nc2c(s1)CCCC2)C(C)C	-1.1	-0.3	·	7.8	-2.0	43.0*	0.8	96.7
Cc1ccc(C)c(S(=O)(=O)NCc2ccc(C(=O)N3CCCCC3C)cc2)c1 (stereo not drawn)	-3.8	-4.8	0.9	-1.9	-1.0	52.0*	2.2	93.3
Cn1c(CSCc2ccccc2)nnc1SCC(=O)Nc1nccs1	1.7	6.2	-1.3	-4.7	0.3	50.0*	-1.8	96.2
O=C(c1cc2ccccc2oc1=O)N(Cc1ccccc1)CC1CCCO1 (stereo not drawn)	-2.5	-1.4	-14.1	-2.9	-1.4	0.0	·	·
Fc1ccccc1-c1n[nH]c(=S)n1N=Cc1ccc(OCc2ccccc2)cc1	·	9.2	·	2.2	·	·	·	·
Cc1c(/C=C2\SC(=Nc3cccc(C(=O)O)c3)NC2=O)c2ccccc2n1C	2.7	-13.9	18.3	-1.1	0.6	64.0*	2.6	104.7
Cc1sc2nc(SCC(=O)N3CCOCC3)[nH]c(=O)c2c1-c1ccccc1	-3.4	-8.2	-0.1	0.0	-4.0	93.0*	·	·	GRK2 confirm 2=4.4;FAM quench SP=100.0
O=c1c2c(ncn2C2CCCC2)n(Cc2ccccc2)c(=O)n1CCOc1ccc(Br)cc1	-24.4	2.6	-5.7	9.0	-1.6	100.0*	·	·	GRK2 confirm 2=-14.4;FAM quench SP=107.0
COCC(=O)Nc1ccc2c(c1)[C@@H]1C[C@@H](CC(=O)NCc3ccc(Cl)cc3)O[C@H](CO)[C@@H]1O2	·	·	-8.1	·	·	·	·	·
COc1cccc(OC)c1C(=O)n1nc(C)cc1C	-3.0	2.6	0.2	-2.8	-0.9	15.0	-1.6	101.8
C[C@@H]1CN([C@H](C)CO)C(=O)c2cc(C#CC3(O)CCCC3)cnc2O[C@H]1CN(C)C(=O)CN(C)C	·	·	-2.5	·	·	·	·	·
Cc1cc(C)nc(SCC(=O)Nc2ccccc2[N+](=O)[O-])n1	·	-1.8	·	-2.3	-1.7	0.0	·	·
Cc1ccc(C)c(S(=O)(=O)NCCCc2ccccc2)c1	1.7	1.4	-10.5	0.2	-2.3	81.0*	0.4	109.2
CC(C)(C(=O)c1ccccc1)/[N+]([O-])=C/c1ccc(Br)cc1	·	·	-1.3	·	-2.6	60.0*	-3.2	102.2
CCC(=O)Nc1nnc(SCC(=O)Nc2ccc3c(c2)OCCO3)s1	-1.4	1.2	-8.0	9.4	-2.8	68.0*	·	·	GRK2 confirm 2=-9.2;FAM quench SP=100.0
Cn1ccnc1C(O)c1cccc(OCc2ccccc2)c1 (stereo not drawn)	·	3.3	2.5	1.2	-0.8	0.0	·	·
COc1ccc(S(=O)(=O)N(C)C[C@H]2Oc3c(NC(=O)c4ccc(-c5nccs5)cc4)cccc3C(=O)N([C@H](C)CO)C[C@@H]2C)cc1	·	·	0.0	·	·	·	·	·
O=C(Nc1cccc(NC(=O)C2C3CC4OC(=O)C2C4C3)c1)c1ccccc1 (stereo not drawn)	26.0	3.8	1.3	-0.5	0.0	1.0	·	·
COc1cccc(N2CCN(C(=O)COc3cc(=O)n(C)c4ccccc34)CC2)c1	·	4.3	·	-2.3	·	·	·	·
SMILES	CAL PDZ FP-1	DDE Tn6 FP inh	ARNT-TACC3 inh	DDE Tn7 FP inh	CAL PDZ FP-2	GRK2 inh	GRK2 CP1	FAM quench CP1	others
CCOc1ccc2nc(NS(=O)(=O)c3ccc4c(c3)n(C)c(=O)n4C)sc2c1	-1.6	-1.9	·	4.3	0.0	61.0*	-4.3	94.8
Cc1ccc(C2C(C(=O)O)c3ccccc3C(=O)N2C)c(C)c1 (stereo not drawn)	-1.1	4.5	-4.7	0.9	-1.6	0.0	·	·
Cc1nnc(NC(=O)c2ccc(F)c(S(=O)(=O)N3CCOCC3)c2)s1	-3.3	-8.6	-13.9	-7.0	-0.2	0.0	·	·
CC1=NN2C(=N)/C(=C\c3cc(C)n(Cc4ccccc4)c3C)C(=O)N=C2S1	·	9.2	·	6.8	·	0.0	·	·
CC(C)c1onc(C(=O)N(C)C2CCCCC2)c1[N+](=O)[O-]	-2.2	-6.5	-1.9	0.2	-2.0	54.0*	2.0	100.6
Cn1c(CCNC(=O)c2ccccc2)nc2cc(NC(=O)C3CCCCC3)ccc21	·	6.6	2.5	-8.4	-2.3	1.0	-8.4	99.4
CCOC(=O)NC(=O)C(=CNc1ccc(C)cc1)C(=O)NC(=O)OCC	-2.5	-7.3	-2.0	-3.0	-1.3	5.0	·	·
Cc1ccc2cc(CCNC(=O)C(=O)c3c[nH]c4ccccc34)c(=O)[nH]c2c1	-3.8	1.0	-5.2	-8.9	-0.7	71.0*	16.9	97.7
O=C(NC[C@@H]1[C@@H](c2ccccc2)[C@@H](CO)N1Cc1ccccn1)C1CCCC1	·	·	16.0	·	·	·	·	·
CCc1ccc(S(=O)(=O)NC2CCCCNC2=O)cc1 (stereo not drawn)	2.5	9.4	·	5.0	-0.3	1.0	·	·
COc1ccccc1Nc1ncc(C(=O)N2CCC(C(N)=O)CC2)c2ccccc12	-24.8	5.2	-16.1	-4.9	·	0.0	·	·
CO[C@H]1CN(C)C(=O)c2cc(NS(C)(=O)=O)ccc2OC[C@H](C)N(C(=O)C2CCOCC2)C[C@H]1C	·	·	0.8	·	·	·	·	·
